Laboratory results reported in ChEMBL document CHEMBL1157779, “Merging the structural motifs of functionalized amino acids and alpha-aminoamides: compounds with significant anticonvulsant activities” (J Med Chem, 2010).
The source made the active and inactive calls.

Assays:
Mus musculus [1] = experiment: Anticonvulsant activity in ip dosed albino mouse assessed as inhibition of maximal electroshock-induced seizures after 0.5 hrs; assay type: functional
[2] = Behavioral toxicity in po dosed Sprague-Dawley albino rat after 4 hrs; assay type: organism-based; conditions: Sprague-Dawley, in vivo
Method in brief: (§1)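 Oral dosing in male albino Sprague-Dawley rats with behavioral toxicity observation at set times after dosing, doses up to 500 mg/kg.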

Mus musculus [3] = experiment: Anticonvulsant activity in albino mouse assessed as protection against subcutaneous metrazole-induced seizures up to 300 mg/kg, ip after 0.5 hrs; assay type: functional, organism-based; design: dose 300 mg/kg
Method in brief: (§2)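 Male albino Carworth Farms No. 1 mice dosed ip under NIH Anticonvulsant Screening Program; subcutaneous Metrazol seizure challenge at 0.5 and 4 h after doses up to 300 mg/kg.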

Mus musculus [4] = experiment: Anticonvulsant activity in albino mouse assessed as protection against subcutaneous metrazole-induced seizures up to 300 mg/kg, ip after 4 hrs; assay type: functional, organism-based; design: dose 300 mg/kg; method in brief: as §2
Mus musculus [5] = experiment: Anticonvulsant activity in ip dosed albino mouse assessed as inhibition of maximal electroshock-induced seizures after 4 hrs; assay type: functional
Method in brief: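 Male albino Carworth Farms No. 1 mice given compound ip; maximal electroshock applied and protection scored as blockade of hind limb extension; identification screening, then ED50 (mg/kg) from quantitative testing for active compounds.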

Mus musculus [6] = experiment: (§3) Toxicity in ip dosed albino mouse after 0.5 hrs by rotarod test; assay type: organism-based; conditions: in vivo, 0.5 h
[7] = Toxicity in ip dosed albino mouse after 4 hrs by rotarod test; assay type: organism-based; conditions: in vivo
Method in brief: (§4)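 Male albino Carworth Farms No. 1 mice dosed ip; neurological impairment by rotorod test at set times; TD50 (mg/kg) determined for compounds active in MES.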

Mus musculus [8] = experiment: Anticonvulsant activity in ip dosed albino mouse assessed as inhibition of maximal electroshock-induced seizures; assay type: functional
Method in brief: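 Male albino Carworth Farms No. 1 mice dosed intraperitoneally; screened via the NIH Anticonvulsant Screening Program. Protection scored as blocking of hind limb extension after maximal electroshock. Median effective dose (ED50, mg/kg) obtained in quantitative evaluations of active compounds. Rotorod test gave TD50 for neurological impairment, and PI = TD50/ED50.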

[9] = Toxicity in ip dosed albino mouse by rotarod test; assay type: organism-based; conditions: in vivo; method in brief: as §4
Mus musculus [10] = species on record: Mus musculus; experiment: Protective index, ratio of TD50 for albino mouse to anticonvulsant ED50 for albino mouse; assay type: functional
Mus musculus [11] = experiment: Anticonvulsant activity in ip dosed albino mouse assessed as protection against subcutaneous metrazole-induced seizures; assay type: functional
Method in brief: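 Subcutaneous Metrazol seizure model in male albino Carworth Farms No. 1 mice, ip dosing. Doses up to 300 mg/kg tested at two time points (0.5 and 4 h).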

Mus musculus [12] = experiment: Anticonvulsant activity in ip dosed albino mouse assessed as inhibition of maximal electroshock-induced seizures after […]; assay type: functional
Mus musculus [13] = experiment: Anticonvulsant activity in ip dosed albino mouse assessed as protection against 6 Hz electric shock-induced seizures after […]; assay type: functional
Rattus norvegicus [14] = experiment: Anticonvulsant activity in po dosed Sprague-Dawley albino rat assessed as inhibition of maximal electroshock-induced seizures after 0.5 hrs; assay type: functional
Rattus norvegicus [15] = experiment: Behavioral toxicity in po dosed Sprague-Dawley albino rat after 0.5 hrs; assay type: organism-based; conditions: in vivo; method in brief: as §1
Rattus norvegicus [16] = species on record: Rattus norvegicus; experiment: Protective index, ratio of TD50 for Sprague-Dawley albino rat to anticonvulsant ED50 for Sprague-Dawley albino rat; assay type: functional
Method in brief: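 Rat, oral: behavioral-toxicity TD50 divided by MES ED50, both in mg/kg.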

Rattus norvegicus [17] = experiment: Antiallodynic activity in Sprague-Dawley albino rat sciatic nerve ligation model of neuropathic pain assessed as fold attenuation of mechanical allodynia at 12 mg/kg, ip after 1 hr relative to control; assay type: functional; conditions: route intraperitoneal
Method in brief: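 Male albino Sprague-Dawley rats; sciatic nerve ligated on right side, sham exposure on left; after 7 d recovery, animals on wire mesh platform, 30–60 min acclimation. Baseline 50% paw withdrawal threshold by calibrated von Frey fibres held 6 s, stepping down after a positive response; threshold re-measured after 12 mg/kg ip at time-to-peak effect in MES test.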

Mus musculus [18] = experiment: Antiinflammatory activity in albino mouse assessed as reduction in formalin-induced acute inflammation at 15 mg/kg, ip relative to control; assay type: functional; design: scale not given: the % may be the effect or the level left; conditions: route intraperitoneal
Method in brief: (§5)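 Male albino mice, 16 per trial (8 given vehicle ip, 8 given 15 mg/kg ip); 0.5% formalin injected into hind paw; paw-licking time recorded in 2 min intervals for 45 min; acute and late (inflammatory) phases expressed as percent of control.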

Mus musculus [19] = experiment: Antiinflammatory activity in albino mouse assessed as reduction in formalin-induced late inflammation at 15 mg/kg, ip relative to control; assay type: functional; design: scale not given: the % may be the effect or the level left; conditions: route intraperitoneal; method in brief: as §5
[20] = as §3; assay type: organism-based; conditions: albino, in vivo
Rattus norvegicus [21] = experiment: Anticonvulsant activity in po dosed Sprague-Dawley albino rat assessed as inhibition of maximal electroshock-induced seizures after 1 hr; assay type: functional
Method in brief: (§6)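 Male albino Sprague-Dawley rats dosed orally; maximal electroshock seizures, protection scored as blockade of hind limb extension, tested at set times after dosing; ED50 in mg/kg from quantitative evaluation for active compounds.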

Rattus norvegicus [22] = experiment: Anticonvulsant activity in po dosed Sprague-Dawley albino rat assessed as inhibition of maximal electroshock-induced seizures after 4 hrs; assay type: functional; method in brief: as §6
[23] = Behavioral toxicity in po dosed Sprague-Dawley albino rat after […]; assay type: organism-based; conditions: in vivo
[24] = Toxicity in ip dosed albino mouse after […] by rotarod test; assay type: organism-based; conditions: in vivo
Rattus norvegicus [25] = experiment: Anticonvulsant activity in po dosed Sprague-Dawley albino rat assessed as inhibition of maximal electroshock-induced seizures after 2 hrs; assay type: functional
Rattus norvegicus [26] = experiment: (§7) Behavioral toxicity in po dosed Sprague-Dawley albino rat after 1 hr; assay type: organism-based; conditions: in vivo, 1 h; method in brief: as §1
[27] = as §7; assay type: organism-based; conditions: Sprague-Dawley, in vivo; method in brief: as §1
Rattus norvegicus [28] = experiment: Anticonvulsant activity in po dosed Sprague-Dawley albino rat assessed as inhibition of maximal electroshock-induced seizures; assay type: functional; method in brief: as §6
Rattus norvegicus [29] = experiment: Behavioral toxicity in po dosed Sprague-Dawley albino rat; assay type: organism-based; conditions: in vivo

Compound: CC(=O)NC(C(=O)NCc1ccc(OCc2cccc(F)c2)cc1)c1ccccn1 (racemic)
- ED50 (Mus musculus [1]): 28 mg/kg
- TD50 at 4 h [2]: > 30 mg/kg
- Activity (Mus musculus [3]): inactive
- Activity (Mus musculus [4]): inactive

Compound: CC(=O)N[C@@H](C(=O)NCc1ccc(OCc2cccc(F)c2)cc1)C(C)(C)C
- ED50 (Mus musculus [5]): > 300 mg/kg
- TD50 (Mus musculus [6]): > 300 mg/kg
- TD50 at 4 h [7]: 300 mg/kg
- Activity (Mus musculus [3]): inactive
- Activity (Mus musculus [4]): inactive

Compound: C[C@H](NCc1ccc(OCc2cccc(F)c2)cc1)C(N)=O [SAFINAMIDE]
- ED50 (Mus musculus [8]): 8 mg/kg
- TD50 [9]: 630 mg/kg
- Ratio TD50/ED50 (Mus musculus [10]): 78
- Activity (Mus musculus [3]): inactive
- Activity (Mus musculus [4]): inactive
- ED50 (Mus musculus [11]): 27 mg/kg

Compound: COC[C@@H](NC(C)=O)C(=O)NCc1ccc(OCc2cccc(F)c2)cc1
- ED50 (Mus musculus [12]): 13 mg/kg
- ED50 (Mus musculus [13]): 10 mg/kg
- Ratio TD50/ED50 (Mus musculus [10]): 2
- ED50 (Rattus norvegicus [14]): 14 mg/kg
- TD50 (Rattus norvegicus [15]): > 500 mg/kg
- Ratio TD50/ED50 (Rattus norvegicus [16]): >36
- Activity (Mus musculus [3]): inactive
- Activity (Mus musculus [4]): inactive
- fold change (FC) (Rattus norvegicus [17]): 11.2
- Activity (Mus musculus [18]): 35%
- Activity (Mus musculus [19]): 44%

Compound: C[C@@H](NCc1ccc(OCc2cccc(F)c2)cc1)C(N)=O
- ED50 (Mus musculus [8]; read-out: ED50): 7.2 mg/kg
- TD50 [9]: 580 mg/kg
- Ratio TD50/ED50 (Mus musculus [10]): 88
- Activity (Mus musculus [3]): inactive
- Activity (Mus musculus [4]): inactive

Compound: O=C1NC(=O)C(c2ccccc2)(c2ccccc2)N1
- Activity (Mus musculus [3]): inactive
- Activity (Mus musculus [4]): inactive

Compound: CC(=O)NC(C(=O)NCc1ccccc1)c1ccco1 (racemic)
- TD50 [9]: 40 mg/kg

Compound: COC[C@@H](NC(C)=O)C(=O)NCc1ccc(/C=C/c2cccc(F)c2)cc1
- ED50 (Mus musculus [1]): 30 mg/kg
- ED50 (Mus musculus [13]): < 30 mg/kg
- TD50 at 0.5 h [20]: 100 mg/kg
- ED50 (Rattus norvegicus [21]): 30 mg/kg
- ED50 (Rattus norvegicus [22]): 30 mg/kg
- TD50 at […] [23]: > 30 mg/kg

Compound: COC[C@@H](NC(C)=O)C(=O)NCc1ccc(COc2cccc(F)c2)cc1
- ED50 (Mus musculus [12]): 5.9 mg/kg
- TD50 at […] [24]: 10 mg/kg
- Ratio TD50/ED50 (Mus musculus [10]): 1.8
- ED50 (Rattus norvegicus [25]): 19 mg/kg
- Ratio TD50/ED50 (Rattus norvegicus [16]): >21

Compound: CCC1(c2ccccc2)C(=O)NC(=O)NC1=O
- Activity (Mus musculus [3]): inactive
- Activity (Mus musculus [4]): inactive

Compound: COC[C@@H](NC(C)=O)C(=O)NCc1ccc(CCc2cccc(F)c2)cc1
- ED50 (Mus musculus [1]): 10 mg/kg
- TD50 at 0.5 h [20]: 30 mg/kg
- ED50 (Rattus norvegicus [21]): < 30 mg/kg
- TD50 (Rattus norvegicus [26]): > 30 mg/kg

Compound: COC[C@@H](NC(C)=O)C(=O)NCc1ccc(OCc2ccccc2)cc1
- ED50 (Mus musculus [12]): 5.8 mg/kg
- Ratio TD50/ED50 (Mus musculus [10]): 3.8
- TD50 at 1 h [27]: > 250 mg/kg
- Ratio TD50/ED50 (Rattus norvegicus [16]): >45

Compound: CC(=O)N[C@@H](C(=O)NCc1ccc(OCc2cccc(F)c2)cc1)C(C)C
- ED50 (Mus musculus [5]): > 300 mg/kg
- TD50 at 4 h [7]: > 300 mg/kg
- ED50 (Rattus norvegicus [28]): > 30 mg/kg
- TD50 (Rattus norvegicus [29]): > 30 mg/kg
- Activity (Mus musculus [3]): inactive
- Activity (Mus musculus [4]): inactive

Compound: CCCC(CCC)C(=O)[O-].[Na+] [VALPROATE SODIUM]
- ED50 (Mus musculus [12]): 270 mg/kg
- Activity (Mus musculus [3]): inactive
- Activity (Mus musculus [4]): inactive
